# CHO parental Ca – signal in parental CHO cells, OX1R antagonist counter-screen | actives 0.63% (n = 330,000) | inhibition, % at 5.6 µM | parental CHO-K1, ATP-induced calcium, Fluo-8 fluorescence;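 active means inhibition above that plate's mean sample inhibition plus 3 SD, cut at about 26% in these data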;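 further: 0% = ATP-challenged DMSO wells and 100% = DMSO wells without ATP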
#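 Material: parental CHO cells / Compound: single nominal dose of 5.6 µM per compound / Signal: Fluo-8 fluorescence / Replicates: singlicate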
# OX1R antag-1 – blocks the human orexin 1 receptor. AID 485270. actives 1.8% (n = 330,000). O43613. inhibition, % at 6.6 µM. OX1R-expressing cells, FRET antagonist read-out; in the data active means inhibition mostly above about 38%, no sharp cut-off; inactive means mostly below about 40%;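 further: 0% = agonist challenge alone and 100% = reference antagonist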
# Target sequence (O43613 whole entry, looked up): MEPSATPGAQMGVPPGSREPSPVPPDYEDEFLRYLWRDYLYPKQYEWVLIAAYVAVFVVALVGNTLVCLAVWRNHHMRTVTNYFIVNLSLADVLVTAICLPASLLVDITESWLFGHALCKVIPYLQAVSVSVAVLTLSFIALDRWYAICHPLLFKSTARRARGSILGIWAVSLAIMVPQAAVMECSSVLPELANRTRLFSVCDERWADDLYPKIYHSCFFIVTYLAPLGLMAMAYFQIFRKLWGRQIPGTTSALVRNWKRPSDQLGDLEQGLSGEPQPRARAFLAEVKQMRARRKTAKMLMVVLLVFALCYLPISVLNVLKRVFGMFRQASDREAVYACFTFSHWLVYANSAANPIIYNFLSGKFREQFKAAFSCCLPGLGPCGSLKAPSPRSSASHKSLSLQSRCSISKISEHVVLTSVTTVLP
# CHO-K1 Ca PAM – nonselective activator or artifact in parental CHO-K1 calcium assay | ATP EC20, Fluo-8 calcium fluorescence; 0% at ATP EC20, 100% at ATP max | activation, % at 3 µM | actives 0.02% (n = 360,000) | AID 602247;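 active means activation above the run cutoff, the mean activation of all test compounds plus 3 SD, cut at about 40% in these data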;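 further: peak over basal fluorescence ratio in a 140 s read after ATP addition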
# CHO-K1 Ca ag – counter-screen for M1 agonists: effect in parental CHO-K1 cells; Fluo-8 calcium fluorescence; scaled to maximal ATP response, vehicle zero; activation, % at 3 µM; actives 0.48% (n = 360,000); in the data active means activation above about 15%;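 further: untransfected CHO-K1 host cells lacking M1 receptor as counterscreen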
# OX1R antag-2 – antagonists of human orexin 1 receptor. CHO/OX1R cells, Fluo-8 calcium fluorescence, orexin A. inhibition, % at 5 µM. actives 0.43% (n = 330,000);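 active means inhibition above its plate's threshold, mean inhibition of all tested compounds on the plate plus 3 SD, cut at about 37% in these data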;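 further: 0% = orexin A challenge wells and 100% = SB-334867-A antagonist wells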
# CHO-K1 Ca antag – counter-screen for M1 antagonists: effect in parental CHO-K1 cells; ATP-induced calcium, Fluo-8 fluorescence; inhibition, % at 3 µM; actives 0.6% (n = 360,000); AID 602250;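 active means inhibition above a per-plate cutoff, the plate's mean sample inhibition plus 3 SD, cut at about 24% in these data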;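 further: 0% = DMSO plus EC80 ATP and 100% = DMSO alone without ATP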
# Active calls of the source: *; . = no result given. In the library only some 2.9% were active in any assay of this set; here they are far more common.
SMILES,CHO parental Ca,OX1R antag-1,CHO-K1 Ca PAM,CHO-K1 Ca ag,OX1R antag-2,CHO-K1 Ca antag
CCOC(=O)c1c(C)oc2c1c(CN1CCN(C(=O)OCC)CC1)c(O)c1ccccc12,-15,70*,6,2,1,0
CN1c2cccc3cccc(c23)N(C)C1c1cccs1,-19,17,8,0,-18,-1
CC1(C)CC2CC(C)(CN2C(=S)Nc2ccccc2)C1 (centres undefined),-10,8,22,16*,-21,-12
O=C(NN=Cc1cc(Br)c(O)c(Br)c1)c1ccccc1NS(=O)(=O)c1cccs1,5,26,20,0,6,-7
Cc1cccc(/C=N/NC(=O)c2ccc(F)cc2)n1,-5,6,6,2,8,-9
CCOC(=O)N1CCN(C(=O)C[C@@H]2C[C@@]3(C(=O)OCC)CCCC=C3N(Cc3ccc(Cl)cc3Cl)C2=O)CC1,.,.,15,0,.,-15
O=C(O)c1cccc(Nc2ccncc2[N+](=O)[O-])c1,3,38*,-6,1,-18,-6
COc1cc(OC)cc(C(=O)NCCNc2nc3cc(C)cc(C)c3cc2C#N)c1,-24,53*,2,1,3,-9
Cc1ccc(C(=O)Nc2ccc(C(=O)N/N=C/c3ccc(C)o3)cc2)cc1,7,7,13,1,-6,-3
CCC1(CC)NC(=O)N(CC(=O)N2CCc3ccccc32)C1=O,-10,8,13,0,-18,-11
COc1cc(C2NC(=O)c3ccccc3O2)ccc1OC(C)C (centres undefined),-4,4,-10,-1,3,25*
O=C1C2CCCCN2C(=O)N1CCCCN1CCN(c2ccc([N+](=O)[O-])cc2)CC1 (centres undefined),10,36,14,16*,-1,4
Cc1cc(C)c(NC(=O)c2ccccc2CCc2ccccc2)c(C)c1,7,41*,13,1,31,-7
Cc1ccc(NCCC(=O)c2cccc([N+](=O)[O-])c2)c(C)c1,-14,10,18,0,-18,-38
CC1CCN(C(=O)CN(c2ccc3c(c2)OCCO3)S(=O)(=O)c2ccccc2)CC1,-19,21,19,3,-24,-1
O=C(O)CCCN1C(=O)/C(=C/c2ccc(-c3nc4ccccc4s3)o2)SC1=S,-5,2,17,9,1,11
COc1ccc2nc3n(c(=O)c2c1)-c1ccccc1C(=O)NC3Cc1ccccc1 (centres undefined),-6,3,.,.,-25,.
CCC(c1nnnn1-c1ccc2c(c1)OCCO2)N1CCN(c2ccc(C)cc2)CC1 (centres undefined),.,.,-4,7,.,9
COC(=O)c1cc(C(=O)OCC(=O)NC2CCCCCCC2)cc([N+](=O)[O-])c1,-8,18,-7,0,-16,5
Cc1cc(-n2c(=O)c(C#N)cc3c(=O)n4cccc(C)c4nc32)no1,-4,36,15,0,-5,3
O=C1c2cccc3c(N4CCCCC4)ccc(c23)C(=O)N1c1ccc(O)cc1,28,10,8,15,32,8
COc1ccc(Nc2oc(COc3ccc(C)cc3)nc2C#N)cc1,38*,30,1,0,13,13
O=C(CSc1cccs1)Nc1ccc2ccccc2c1,-19,41*,12,0,6,3
CCCC(=O)Nc1ccc(C(=O)Nc2cc(C(F)(F)F)ccc2Cl)cc1,69*,31,13,2,-5,0
OCC(O)C1OC(c2ccco2)OC(CO)C1O (centres undefined),.,.,21,0,.,-14
SMILES,CHO parental Ca,OX1R antag-1,CHO-K1 Ca PAM,CHO-K1 Ca ag,OX1R antag-2,CHO-K1 Ca antag
COc1ccccc1/C=C/C=N/n1c(-c2ccc(Cl)cc2)n[nH]c1=S,-30,26,-16,-1,-20,53*
COc1ccc([C@H]2C[C@H](n3cc(COC(=O)c4ccccc4)nn3)[C@@H](O)CN2Cc2cccs2)cc1,.,.,16,1,.,-10
CCN(CC)C(=O)CSc1nsc(SCC(=O)N(CC)CC)c1C#N,-8,28,-9,0,-31,26*
C=CCOc1ccc(/C=C/C(=O)OCC(=O)Nc2c(C)n(C)n(-c3ccccc3)c2=O)cc1,-15,10,-3,1,-18,39*
N#CCCN(C(=O)c1cc2c(s1)-c1ccccc1S(=O)(=O)C2)c1ccccc1,-12,13,11,0,-22,3
CCn1c(COc2cccc(C)c2C)nnc1SCC(=O)Nc1cc(C)on1,-7,5,7,18*,-17,2
COc1ccc2nc3n(c(=O)c2c1)-c1ncccc1C(=O)NC3CC(C)C (centres undefined),.,.,15,1,.,-2
O=C(N/N=C/c1cc(Br)c(Br)o1)c1cc2ccccc2o1,15,62*,-10,0,-2,-3
CCOc1ccc(NC(=S)Nc2ccccc2C2CC2)cc1,-5,3,-15,0,2,26*
COc1cccc(OC)c1C(=O)Nc1sc2c(c1C#N)CCC2,-6,55*,-22,-1,-11,11
Cc1csc(NC(=O)CCCC(=O)O)c1-c1nc2ccccc2s1,-4,10,-17,0,-6,7
COc1ccccc1Cn1c(C)c(C(=O)NCc2ccc(C#N)cc2)sc1=O,.,.,19,28*,.,-4
CC1(Br)C(Sc2ccccc2[N+](=O)[O-])=Nc2ccccc21 (centres undefined),.,.,15,2,.,-30
COn1c(C)c(C(C)=O)c2c3no[n+]([O-])c3ccc21,-12,22,-8,0,-6,-1
COC(=O)CCC(C)N1CCC(Oc2ccc(C(=O)NCc3ccccn3)cc2)CC1 (centres undefined),.,.,-2,0,.,-7
CCOC(=O)CSc1nc(N2CCOCC2)c2c(c1C#N)CC(C)(C)N(C)C2,-27,46*,12,0,-31,-5
COc1ccc(-c2cc(NC(C)=O)c3ncc(-c4ccccc4)n3c2)cc1OC,.,.,-16,1,.,29*
CCCCn1c(=NC(=O)c2cccnc2)c(C(=O)OCC)cc2c(=O)n3ccccc3nc21,.,.,13,2,.,-5
NC(=NCc1ccco1)NC(=O)c1ccc(Cl)cc1,-8,-1,22,6,-16,-10
COc1ccc(C2c3ccc4ccccc4c3Oc3ncn(Cc4ccco4)c(=N)c32)cc1OC (centres undefined),-11,27,-14,0,-21,26*
O=[N+]([O-])c1ccccc1N/N=C\c1ccccc1Cl,-5,14,17,1,-9,-9

# Screens (PubChem BioAssay)
